# Data from ChEMBL document CHEMBL4346709, “Design and Optimization Leading to an Orally Active TTK Protein Kinase Inhibitor with Robust Single Agent Efficacy” (J Med Chem, 2019).
# Calls of active or inactive are those of the source. No cut-off for these calls is given here.
# Columns and labels:
# Mus musculus [1] = test: Inhibition of mitosis in human CAL51 cells xenografted in CB17 SCID mouse assessed reduction in pHH3 ser10 level at 30 mg/kg, po administered as single dose measured after 1 hr by MSD electrochemiluminescent immunoassay; assay type: functional, organism-based
# In short: (§1)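 CB17 SCID mice bearing CAL-51 tumours of 300-500 mm3 given compound orally. At preset time points the mice were euthanised and the tumours dissected and snap-frozen in liquid nitrogen. pHH3 Ser10 or cleaved caspase measured by MSD electrochemiluminescent immunoassay kit. Data are mean ± SEM.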
# [2] = target: Mitogen-activated protein kinase 9 (Homo sapiens, UniProt P45984); test: Inhibition of recombinant human full length His-tagged JNK2 expressed in baculovirus expression system at 3 uM by Z'-LYTE assay relative to control
# In short: (§2)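 Kinase selectivity panel: single-point assessment at 3 µM, n=1.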
# [3] = Oral bioavailability in CB17 SCID mouse at 30 mg/kg; assay type: ADME, organism-based; settings: in vivo
# [4] = target: T1, Dual specificity tyrosine-phosphorylation-regulated kinase 3 (Homo sapiens) (UniProt O43781); test: Inhibition of recombinant human full length GST-tagged DYRK3 expressed in baculovirus expression system at 3 uM by Z'-LYTE assay relative to control; in short: as §2
# T1 sequence (whole entry): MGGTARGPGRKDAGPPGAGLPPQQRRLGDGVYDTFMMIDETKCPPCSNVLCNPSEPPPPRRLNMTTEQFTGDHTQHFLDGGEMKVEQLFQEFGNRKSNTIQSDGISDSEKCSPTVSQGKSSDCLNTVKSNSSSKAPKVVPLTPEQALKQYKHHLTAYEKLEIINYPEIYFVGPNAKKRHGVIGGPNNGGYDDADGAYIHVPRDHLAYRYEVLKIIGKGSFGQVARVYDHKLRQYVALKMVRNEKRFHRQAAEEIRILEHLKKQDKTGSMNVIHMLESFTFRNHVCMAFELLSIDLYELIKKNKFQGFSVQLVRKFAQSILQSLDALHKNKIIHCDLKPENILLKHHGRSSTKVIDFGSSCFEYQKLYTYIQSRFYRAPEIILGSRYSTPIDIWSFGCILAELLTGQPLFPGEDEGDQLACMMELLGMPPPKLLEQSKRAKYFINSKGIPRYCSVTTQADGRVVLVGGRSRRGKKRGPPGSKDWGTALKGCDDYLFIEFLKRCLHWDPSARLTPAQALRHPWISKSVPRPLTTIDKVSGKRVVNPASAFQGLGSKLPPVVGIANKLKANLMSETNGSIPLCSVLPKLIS
# [5] = target: T2, Dual specificity protein kinase CLK2 (Homo sapiens, UniProt P49760); test: Inhibition of recombinant human GST-tagged CLK2 catalytic domain (137 to 498 residues) expressed in baculovirus expression system at 3 uM by Z'-LYTE assay relative to control; in short: as §2
# Target sequence in this assay (P49760 whole entry, looked up, the tested form may be a part): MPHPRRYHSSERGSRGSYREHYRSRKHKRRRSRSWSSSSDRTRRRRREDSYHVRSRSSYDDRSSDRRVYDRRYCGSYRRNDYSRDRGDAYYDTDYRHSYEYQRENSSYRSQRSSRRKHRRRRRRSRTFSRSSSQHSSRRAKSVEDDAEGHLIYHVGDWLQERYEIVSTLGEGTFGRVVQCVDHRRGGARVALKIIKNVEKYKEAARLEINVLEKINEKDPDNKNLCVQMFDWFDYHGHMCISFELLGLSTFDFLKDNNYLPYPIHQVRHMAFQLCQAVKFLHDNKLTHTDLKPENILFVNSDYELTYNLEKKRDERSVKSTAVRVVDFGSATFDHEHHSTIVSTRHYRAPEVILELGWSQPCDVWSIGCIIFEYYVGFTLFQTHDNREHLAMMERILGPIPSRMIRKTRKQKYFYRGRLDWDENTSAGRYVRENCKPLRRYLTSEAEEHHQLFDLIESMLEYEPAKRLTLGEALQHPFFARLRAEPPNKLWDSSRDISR
# [6] = target: T2, Dual specificity protein kinase CLK2; test: Inhibition of recombinant human GST-tagged CLK2 catalytic domain (137 to 498 residues) expressed in baculovirus expression system by Z'-LYTE assay
# Target sequence in this assay (P49760 whole entry, the tested form may be a part): as the sequence (P49760 whole entry, looked up, the tested form may be a part) above
# [7] = target: T3, Dual specificity protein kinase TTK (Homo sapiens, UniProt P33981); test: Inhibition of TTK in human CAL51 cells assessed as decrease in phosphorylated TTK T686 levels after 1 hr by Western blot analysis; assay type: cell-based
# T3 sequence (P33981 whole entry): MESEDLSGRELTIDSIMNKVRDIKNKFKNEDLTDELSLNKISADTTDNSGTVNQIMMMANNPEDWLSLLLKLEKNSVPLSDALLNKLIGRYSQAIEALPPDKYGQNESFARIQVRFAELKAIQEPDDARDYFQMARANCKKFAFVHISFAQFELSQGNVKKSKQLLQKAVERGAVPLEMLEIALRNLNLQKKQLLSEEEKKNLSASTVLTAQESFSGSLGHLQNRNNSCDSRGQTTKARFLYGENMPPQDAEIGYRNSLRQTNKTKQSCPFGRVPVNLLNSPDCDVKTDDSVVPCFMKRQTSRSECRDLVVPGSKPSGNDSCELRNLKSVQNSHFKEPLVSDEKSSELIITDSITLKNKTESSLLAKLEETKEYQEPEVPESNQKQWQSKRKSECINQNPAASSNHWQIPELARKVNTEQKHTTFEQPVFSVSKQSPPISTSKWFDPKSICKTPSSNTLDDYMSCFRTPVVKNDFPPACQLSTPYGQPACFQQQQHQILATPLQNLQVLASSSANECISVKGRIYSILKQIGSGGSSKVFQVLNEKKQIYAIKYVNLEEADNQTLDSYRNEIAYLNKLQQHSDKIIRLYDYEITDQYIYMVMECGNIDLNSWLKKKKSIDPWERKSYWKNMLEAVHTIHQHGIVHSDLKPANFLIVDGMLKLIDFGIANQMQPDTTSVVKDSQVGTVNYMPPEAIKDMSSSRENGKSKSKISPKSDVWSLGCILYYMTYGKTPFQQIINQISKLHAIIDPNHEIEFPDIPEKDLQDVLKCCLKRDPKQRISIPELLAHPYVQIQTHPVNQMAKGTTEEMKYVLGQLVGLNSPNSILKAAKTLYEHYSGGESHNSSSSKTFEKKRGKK
# CAL-51 [8] = test: Antitumor activity against human CAL51 cells xenografted in po dosed CB17 SCID mouse assessed as tumor growth inhibition administered every seven days for 16 days and measured twice per week up to 31 days by caliper method; assay type: functional, organism-based
# In short: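 Female CB17 SCID mice, 6-8 weeks old, inoculated subcutaneously with 2×10^6 CAL-51 cells. Oral dosing once weekly (QW) at 30-120 mg/kg, or 30 mg/kg BID QW, for 16 days, against vehicle control. Tumour long and short axes measured twice weekly by digital caliper; volume = width² × length/2. Values are TGI; data are mean ± SEM.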
# [9] = target: Leucine-rich repeat serine/threonine-protein kinase 2 (Homo sapiens, UniProt Q5S007, G2019S); test: Inhibition of recombinant human GST-tagged LRRK2 G2019S mutant catalytic domain (970 to 2527 residues) expressed in baculovirus expression system using LRRKtide as substrate measured after 1 hr by Alexa-fluor-647 ADP tracer-based ADAPTA assay
# CAL-51 [10] = test: Antiproliferative activity against human CAL51 cells assessed as reduction in cell viability after 3 days by CellTiter-Glo reagent-based luminescent assay; assay type: functional; settings: CAL-51, 72 h
# Homo sapiens [11] = species: Homo sapiens; test: Selectivity ratio of IC50 for recombinant human full length His-tagged JNK2 expressed in baculovirus expression system to IC50 for inhibition of Kinase Tracer 236 binding to recombinant human full-length GST-tagged TTk expressed in baculovirus expression system
# CAL-51 [12] = test: Induction of apoptosis in human CAL51 cells xenografted in CB17 SCID mouse assessed as activation of cleaved caspase-3 at 10 mg/kg, po measured after 1 to 48 hrs by MSD electrochemiluminescent immunoassay relative to control; assay type: functional; in short: as §1
# Homo sapiens [13] = species: Homo sapiens; test: Selectivity ratio of IC50 for inhibition of recombinant human GST-tagged LRRK2 G2019S mutant catalytic domain (970 to 2527 residues) expressed in baculovirus expression system to IC50 for inhibition of Kinase Tracer 236 binding to recombinant human full-length GST-tagged TTk expressed in baculovirus expression system
# Mus musculus [14] = test: Inhibition of mitosis in human CAL51 cells xenografted in CB17 SCID mouse assessed reduction in pHH3 ser10 level at 30 mg/kg, po administered as single dose measured up to 48 hrs by MSD electrochemiluminescent immunoassay; assay type: functional, organism-based; in short: as §1
# Sequence of Leucine-rich repeat serine/threonine-protein kinase 2 (Q5S007 whole entry G2019S, the tested form may be a part): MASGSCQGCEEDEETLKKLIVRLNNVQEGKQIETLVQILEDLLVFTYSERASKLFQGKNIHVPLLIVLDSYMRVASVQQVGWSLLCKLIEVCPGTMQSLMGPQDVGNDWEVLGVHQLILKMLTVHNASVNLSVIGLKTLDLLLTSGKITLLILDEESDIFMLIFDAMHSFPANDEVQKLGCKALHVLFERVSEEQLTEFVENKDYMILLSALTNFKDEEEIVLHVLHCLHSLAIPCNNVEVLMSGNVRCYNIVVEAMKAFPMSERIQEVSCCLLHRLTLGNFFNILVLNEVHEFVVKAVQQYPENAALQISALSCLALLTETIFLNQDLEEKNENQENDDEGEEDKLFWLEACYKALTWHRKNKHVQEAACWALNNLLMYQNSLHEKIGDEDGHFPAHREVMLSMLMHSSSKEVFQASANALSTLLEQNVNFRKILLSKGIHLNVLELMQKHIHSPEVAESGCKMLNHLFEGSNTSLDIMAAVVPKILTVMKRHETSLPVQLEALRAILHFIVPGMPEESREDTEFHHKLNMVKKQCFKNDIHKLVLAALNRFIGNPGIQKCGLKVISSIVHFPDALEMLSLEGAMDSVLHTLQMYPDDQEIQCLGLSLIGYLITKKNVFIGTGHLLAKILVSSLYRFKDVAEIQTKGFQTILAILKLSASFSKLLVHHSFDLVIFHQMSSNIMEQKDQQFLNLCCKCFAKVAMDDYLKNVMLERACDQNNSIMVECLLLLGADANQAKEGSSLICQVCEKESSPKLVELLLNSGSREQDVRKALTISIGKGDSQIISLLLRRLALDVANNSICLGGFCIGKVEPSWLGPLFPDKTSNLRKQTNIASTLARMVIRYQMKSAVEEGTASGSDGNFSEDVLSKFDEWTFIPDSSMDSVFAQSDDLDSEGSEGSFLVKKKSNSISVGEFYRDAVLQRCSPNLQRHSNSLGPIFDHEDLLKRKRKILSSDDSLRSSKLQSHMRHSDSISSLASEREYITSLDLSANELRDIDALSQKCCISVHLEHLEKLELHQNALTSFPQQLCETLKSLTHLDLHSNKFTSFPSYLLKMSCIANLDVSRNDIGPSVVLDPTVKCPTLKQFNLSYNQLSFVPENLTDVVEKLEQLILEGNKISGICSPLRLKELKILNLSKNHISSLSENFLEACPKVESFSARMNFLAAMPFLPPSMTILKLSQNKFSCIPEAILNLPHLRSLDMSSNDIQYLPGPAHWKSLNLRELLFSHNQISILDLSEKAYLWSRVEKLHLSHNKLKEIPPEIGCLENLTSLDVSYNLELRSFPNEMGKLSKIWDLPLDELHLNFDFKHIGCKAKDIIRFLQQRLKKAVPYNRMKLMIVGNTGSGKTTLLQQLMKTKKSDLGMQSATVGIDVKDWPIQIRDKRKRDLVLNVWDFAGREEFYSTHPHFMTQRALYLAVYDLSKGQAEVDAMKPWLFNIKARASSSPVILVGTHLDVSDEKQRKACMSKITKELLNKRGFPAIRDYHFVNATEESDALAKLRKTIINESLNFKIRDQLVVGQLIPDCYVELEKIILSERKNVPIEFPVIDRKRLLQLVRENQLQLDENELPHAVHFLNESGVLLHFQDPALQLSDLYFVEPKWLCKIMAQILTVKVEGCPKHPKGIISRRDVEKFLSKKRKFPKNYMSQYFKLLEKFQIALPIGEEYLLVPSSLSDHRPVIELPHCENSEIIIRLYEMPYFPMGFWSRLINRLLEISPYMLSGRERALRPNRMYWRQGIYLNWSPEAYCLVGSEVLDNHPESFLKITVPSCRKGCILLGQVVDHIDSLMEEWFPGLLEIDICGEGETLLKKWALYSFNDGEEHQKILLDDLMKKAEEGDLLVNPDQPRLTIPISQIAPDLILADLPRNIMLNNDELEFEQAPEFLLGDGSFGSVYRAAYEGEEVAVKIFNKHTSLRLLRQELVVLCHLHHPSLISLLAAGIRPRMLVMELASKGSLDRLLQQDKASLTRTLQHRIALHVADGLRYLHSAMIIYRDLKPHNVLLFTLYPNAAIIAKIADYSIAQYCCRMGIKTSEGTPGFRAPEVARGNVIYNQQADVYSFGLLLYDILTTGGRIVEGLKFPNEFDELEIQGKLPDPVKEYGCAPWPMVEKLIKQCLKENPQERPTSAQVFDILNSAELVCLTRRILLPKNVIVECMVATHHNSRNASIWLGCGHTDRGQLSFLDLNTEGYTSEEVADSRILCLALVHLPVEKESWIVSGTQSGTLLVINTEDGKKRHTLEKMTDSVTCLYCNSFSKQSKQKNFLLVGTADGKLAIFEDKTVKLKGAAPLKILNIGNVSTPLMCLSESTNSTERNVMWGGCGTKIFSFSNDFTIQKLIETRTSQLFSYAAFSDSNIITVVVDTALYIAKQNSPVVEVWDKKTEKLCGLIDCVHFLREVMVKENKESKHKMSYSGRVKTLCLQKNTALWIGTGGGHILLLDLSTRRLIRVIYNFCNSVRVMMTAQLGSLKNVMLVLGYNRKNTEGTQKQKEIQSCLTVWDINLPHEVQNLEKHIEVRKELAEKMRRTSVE
# Sequence of Mitogen-activated protein kinase 9 (P45984 whole entry, looked up): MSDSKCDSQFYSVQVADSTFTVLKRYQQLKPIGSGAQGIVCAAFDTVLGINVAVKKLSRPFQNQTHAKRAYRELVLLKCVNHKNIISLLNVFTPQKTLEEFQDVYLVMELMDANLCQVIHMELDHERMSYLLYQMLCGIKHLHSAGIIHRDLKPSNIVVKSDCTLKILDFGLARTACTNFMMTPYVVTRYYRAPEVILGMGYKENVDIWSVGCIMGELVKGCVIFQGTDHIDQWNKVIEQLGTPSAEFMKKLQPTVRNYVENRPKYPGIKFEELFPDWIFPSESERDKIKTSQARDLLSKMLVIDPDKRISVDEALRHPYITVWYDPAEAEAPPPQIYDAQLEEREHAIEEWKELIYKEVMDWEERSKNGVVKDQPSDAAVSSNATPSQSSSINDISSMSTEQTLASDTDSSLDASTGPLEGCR
structure (smiles),measurement,setting,value
C[C@@H](Oc1cc(C(=O)N(C)C)ccc1Nc1nc(O[C@H]2CC[C@@](C)(O)CC2)c2c(Cl)c[nH]c2n1)C(F)(F)F,inhibition,Mus musculus [1],Active
same,inhibition,[2],> 80%
same,bioavailability,[3],60%
same,inhibition,[4],> 80%
same,inhibition,[5],> 80%
same,IC50,[6],0.261 nM
same,IC50,[7],11 nM
same,TGI,CAL-51 [8],Dose-dependent effect
same,IC50,[9],0.001 nM
same,IC50,CAL-51 [10],10 nM
same,Ratio IC50,Homo sapiens [11],< 100
same,Activity,CAL-51 [12],159%
same,Ratio IC50,Homo sapiens [13],< 100
same,inhibition,Mus musculus [14],Active
